The source made the active and inactive calls. The calls are words filed in the database; no cut-off is given here.
Key:
[1] = Antitumor activity against mouse early Lewis lung carcinoma allografted in BDF1 mouse assessed as increase in host life span at 113 mg/kg, ip administered as single dose on 1 or 2 days post-tumor implantation; type: functional; details: route intraperitoneal
In short: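 Early disease: BDF1 mice carrying sc trocar implants of about 40 mg Lewis lung fragments. One ip dose given on day 1 or 2 after implant, in distilled water or saline, at ≤0.5 ml. Endpoints were % increase in life-span of dying animals and delay in days for the primary tumor to reach 1 g. Untreated controls served as reference.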

[2] = Antitumor activity against mouse early Lewis lung carcinoma allografted in BDF1 mouse assessed as increase in host life span at 50 mg/kg, ip administered as single dose on 1 or 2 days post-tumor implantation; type: functional; details: route intraperitoneal
In short: (§1)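 BDF1 mice (C57Blk/6 × DBA/2) implanted sc by trocar with ~40 mg Lewis lung tumor fragments from bacteriologically sterile donor tumors. Single ip dose on day 1 or 2, as a solution or suspension in water (CMC or gum acacia) or saline (HPC or Tween 80). Read-out is […]. Same-dose toxicity controls were run in nontumor-bearing mice.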

[3] = Antitumor activity against mouse early Lewis lung carcinoma allografted in BDF1 mouse assessed as time delay in tumor growth at 113 mg/kg, ip administered as single dose on 1 or 2 days post-tumor implantation; type: functional; details: route intraperitoneal
In short: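 Sc trocar implants of about 40 mg Lewis lung fragments in BDF1 mice. A single ip injection was given on day 1 or 2, in water or physiological saline, at ≤0.5 ml. Tumor size came from caliper length and width as w = ab²/2, measured at least twice weekly. Growth delay is the extra days taken to reach 1 g, compared with untreated controls.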

[4] = Antitumor activity against mouse early Lewis lung carcinoma allografted in BDF1 mouse assessed as time delay in tumor growth at 50 mg/kg, ip administered as single dose on 1 or 2 days post-tumor implantation; type: functional; details: route intraperitoneal
In short: (§2)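 BDF1 mice (C57Blk/6 × DBA/2) implanted sc by trocar with ~40 mg Lewis lung tumor fragments from bacteriologically sterile donors. A single ip dose was given on day 1 or 2, as a solution or suspension in water or saline with suspending agent, at ≤0.5 ml. Tumors were measured by caliper at least twice weekly, with weight = ab²/2. Delay was taken as the days for the tumor to reach 1 g.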

[5] = Antitumor activity against mouse early Lewis lung carcinoma allografted in ip dosed BDF1 mouse assessed as disease cure administered as single dose on 1 or 2 days post-tumor implantation measured for 80 days post-drug treatment; type: functional
In short: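 BDF1 mice implanted sc by trocar with ~40 mg Lewis lung fragments from sterile donor tumors. A single ip dose was given on day 1 or 2 after implant, in water or saline vehicle. Cures were scored in animals observed for at least 80 days after treatment. Drug-toxicity controls were matched non-tumor-bearing mice monitored for body weight and deaths.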

[6] = Ratio of ED50 for antitumor activity against mouse L1210 cells allografted in ip dosed mouse to LD10 for mouse
[7] = tested on: Mus musculus; test: Antitumor activity against mouse advanced Lewis lung carcinoma allografted in ip dosed BDF1 mouse assessed as complete regression of established tumor administered as single dose on day 6 or 7 post-tumor implantation; type: functional, organism-based
In short: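 BDF1 mice (C57Blk/6 × DBA/2) implanted sc by trocar with Lewis lung tumor fragments of about 40 mg, taken only from bacteriologically sterile donor tumors. Mice bearing tumors of about 400 mg (day 6-7) were selected. Each received a single ip dose on day 7, at or below the LD10 in normal mice. Groups were of 10 mice. Tumor weight was taken from calipers as w = ab²/2, measured at least twice weekly. Matched non-tumor mice served as toxicity controls.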

[8] = Antitumor activity against mouse advanced Lewis lung carcinoma allografted in ip dosed BDF1 mouse assessed as increase in host lifespan administered as single dose on day 6 or 7 post-tumor implantation; type: functional
In short: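 Advanced Lewis lung model: about 40 mg fragments implanted sc by trocar into BDF1 mice, and mice with tumors of about 400 mg (day 6-7) selected. Tumor weight from calipers, w = ab²/2. Agent given as one ip dose in distilled water or physiological saline. Nontumor-bearing mice received matching doses as toxicity controls.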

[9] = Antitumor activity against mouse early Lewis lung carcinoma allografted in BDF1 mouse assessed as increase in host life span at 38 mg/kg, ip administered as single dose on 1 or 2 days post-tumor implantation; type: functional; details: route intraperitoneal; in short: as §1
[10] = Antitumor activity against mouse early Lewis lung carcinoma allografted in BDF1 mouse assessed as increase in host life span at 25 mg/kg, ip administered as single dose on 1 or 2 days post-tumor implantation; type: functional; details: route intraperitoneal; in short: as §1
[11] = Antitumor activity against mouse early Lewis lung carcinoma allografted in BDF1 mouse assessed as time delay in tumor growth at 38 mg/kg, ip administered as single dose on 1 or 2 days post-tumor implantation; type: functional; details: route intraperitoneal; in short: as §2
[12] = Antitumor activity against mouse early Lewis lung carcinoma allografted in BDF1 mouse assessed as time delay in tumor growth at 25 mg/kg, ip administered as single dose on 1 or 2 days post-tumor implantation; type: functional; details: route intraperitoneal; in short: as §2
[13] = Antitumor activity against mouse early Lewis lung carcinoma allografted in BDF1 mouse assessed as increase in host life span at 20 mg/kg, ip administered as single dose on 1 or 2 days post-tumor implantation; type: functional; details: route intraperitoneal; in short: as §1
[14] = Antitumor activity against mouse early Lewis lung carcinoma allografted in BDF1 mouse assessed as increase in host life span at 30 mg/kg, ip administered as single dose on 1 or 2 days post-tumor implantation; type: functional; details: route intraperitoneal; in short: as §1
[15] = Antitumor activity against mouse early Lewis lung carcinoma allografted in BDF1 mouse assessed as time delay in tumor growth at 20 mg/kg, ip administered as single dose on 1 or 2 days post-tumor implantation; type: functional; details: route intraperitoneal; in short: as §2
[16] = Antitumor activity against mouse early Lewis lung carcinoma allografted in BDF1 mouse assessed as time delay in tumor growth at 30 mg/kg, ip administered as single dose on 1 or 2 days post-tumor implantation; type: functional; details: route intraperitoneal; in short: as §2

SMILES | ILS at 113 mg/kg [1] [%] | ILS at 50 mg/kg [2] [%] | Time [3] [days] | Time [4] [days] | Activity [5] [%] | Ratio [6] | inhibition [7] | ILS [8] [%] | ILS at 38 mg/kg [9] [%] | ILS at 25 mg/kg [10] [%] | Time [11] [days] | Time [12] [days] | ILS at 20 mg/kg [13] [%] | ILS at 30 mg/kg [14] [%] | Time [15] [days] | Time [16] [days]
C[C@@H]1CCC[C@@H](NC(=O)N(CCCl)N=O)C1 (relative stereo) | 50 | 47 | 6.1 | 4 | 10 | 0.4 | inactive | <25 |  |  |  |  |  |  |  | 
O=NN(CCCl)C(=O)N[C@H]1CC[C@@H](CC(=O)O)CC1 |  |  |  |  | >50 | 0.4 | inactive | <25 | 42 | 59 | 9.2 | 8.2 |  |  |  | 
C[C@H]1SC[C@@H](NC(=O)N(CCCl)N=O)CS1 |  |  |  |  | 10 | 0.4 | inactive | <25 |  |  |  |  | 0 | 42 | 8.1 | 18
